For orientation: IC50 means the midpoint of a concentration-inhibition curve.

The test system of one data set is B16-F10. The experiment in a line: Cytotoxicity against mouse B16-F10 cells assessed as reduction in cell viability measured after 48 hrs by MTT assay. Type of data set: functional, cell-based. The note with it: B16-F10, 48 h. A digest of the protocol:
(§1)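 Cells kept in medium with 10% FBS and 1% antibiotic–antimycotic at 37 °C, 5% CO2. Seeded at 3000–4000 cells/well, grown overnight, then given fresh medium with a range of concentrations (diluted from 10 mM DMSO stocks) for 48 h. MTT (0.5 mg/mL) added for 3–4 h at 37 °C. Formazan dissolved in DMSO and absorbance read at 570 nm.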

Another data set deals with HCT-116. Nature of the data set: Cytotoxicity against human HCT-116 cells assessed as reduction in cell viability measured after 48 hrs by MTT assay. The note with it: HCT-116, 48 h. Format: functional, cell-based. A digest of the protocol:
as §1

Another data set has as its system SK-MEL-28. Nature of the data set: Cytotoxicity against human SK-MEL-28 cells assessed as reduction in cell viability measured after 48 hrs by MTT assay. Particulars: SK-MEL-28, 48 h. Format: functional, cell-based. A digest of the protocol:
as §1
A general note: Tetrazolium assays rely on reduction of a dye to a coloured formazan, in cell work by metabolically active cells.

The subject of a further data set is A549. The experiment in a line: Cytotoxicity against human A549 cells assessed as reduction in cell viability measured after 48 hrs by MTT assay. Format: functional, cell-based. The note with it: A549, 48 h. A digest of the protocol:
as §1

Data set [1] in a line: Cytotoxicity against human BEAS-2B cells assessed as reduction in cell viability measured after 48 hrs by MTT assay. Format: toxicity, cell-based. The method in brief: as §1

Bounds are passed on as bounds.

In the case of `Cn1cc(-c2cc(/N=C3/NC(=O)CS3)n(-c3cccc(Cl)c3)n2)c2ccccc21`, the IC50 in the data set on B16-F10 is greater than 50 µM; in the data set on HCT-116, 23.6 µM; in the data set with SK-MEL-28, 26.1 µM; in the data set on A549, 22.9 µM.
On to `CCc1ccccc1-n1nc(-c2c[nH]c3ccccc23)cc1/N=C1/NC(=O)CS1`, for which the IC50 came out at 18.5 µM in the data set with B16-F10, 36.8 µM with HCT-116, 23.2 µM in the data set with SK-MEL-28 and 25.3 µM in the data set with A549. Further, the concentration for half-maximal inhibition (IC50) at 48 h in data set [1] amounted to 14.8 µM.
Turning to `CCn1cc(-c2cc(/N=C3/NC(=O)CS3)n(-c3cccc(Cl)c3)n2)c2cc(Br)ccc21`, the IC50 with B16-F10 was greater than 50 µM; in the data set on HCT-116, greater than 50 µM; in the data set on SK-MEL-28, 31.4 µM; with A549, greater than 50 µM.
Consider `CCn1cc(-c2cc(/N=C3/NC(=O)CS3)n(-c3ccc(C#N)cc3)n2)c2ccccc21`, for which the IC50 in the data set on B16-F10 is 18.6 µM; in the data set on HCT-116, greater than 50 µM; in the data set with SK-MEL-28, 25 µM; in the data set with A549 it was 39.2 µM. Moreover, the IC50 at 48 h in data set [1] was greater than 50 µM.
Turning to `CCc1ccccc1-n1nc(-c2c[nH]c3ccc(OC)cc23)cc1/N=C1/NC(=O)CS1`, the IC50 with B16-F10 is 10.8 µM; in the data set with HCT-116 it was 18 µM; with SK-MEL-28 it was greater than 50 µM; with A549 it was 25.8 µM. The IC50 at 48 h in data set [1] amounted to 32 µM.
For `CCc1ccccc1-n1nc(-c2cn(C)c3ccccc23)cc1/N=C1/NC(=O)CS1`, the IC50 in the data set on B16-F10 was greater than 50 µM; in the data set with HCT-116, greater than 50 µM; in the data set with SK-MEL-28 it was 49.9 µM; in the data set on A549, 39.1 µM.
`CCc1ccccc1-n1nc(-c2cn(C)c3ccc(Br)cc23)cc1/N=C1/NC(=O)CS1`: the IC50 with B16-F10, in the data set on HCT-116, in the data set on SK-MEL-28 and with A549 was greater than 50 µM throughout.
Regarding `CCn1cc(-c2cc(/N=C3/NC(=O)CS3)n(-c3ccc(Cl)cc3)n2)c2cc(Br)ccc21`, the IC50 in the data set with B16-F10 was 18.4 µM; in the data set with HCT-116, greater than 50 µM; in the data set with SK-MEL-28, 24.9 µM; in the data set on A549 it was 33.7 µM.
The matching figures for `CCc1ccccc1-n1nc(-c2cn(CC)c3ccccc23)cc1/N=C1/NC(=O)CS1`: greater than 50 µM, 19.8 µM, greater than 50 µM and 33 µM.
The matching figures for `Cn1cc(-c2cc(/N=C3/NC(=O)CS3)n(-c3ccc(C#N)cc3)n2)c2ccccc21`: greater than 50 µM, 25.1 µM, 22.7 µM and 37.2 µM.
On to `Cn1cc(-c2cc(/N=C3/NC(=O)CS3)n(-c3ccc(Cl)cc3)n2)c2ccccc21`, for which the IC50 with B16-F10 is greater than 50 µM; with HCT-116, greater than 50 µM; in the data set on SK-MEL-28, greater than 50 µM; with A549 it was 30.2 µM.
As for `CCn1cc(-c2cc(/N=C3/NC(=O)CS3)n(-c3cccc(Cl)c3)n2)c2cc(OC)ccc21`, the IC50 in the data set on B16-F10 was 36.4 µM; in the data set with HCT-116 it was 14.8 µM; with SK-MEL-28, greater than 50 µM; with A549, 16.9 µM.
For the compound `CCc1ccccc1-n1nc(-c2cn(C)c3ccc(OC)cc23)cc1/N=C1/NC(=O)CS1`, the IC50 in the data set on B16-F10 was greater than 50 µM; with HCT-116, 34.1 µM; in the data set on SK-MEL-28, 28 µM; with A549, greater than 50 µM. In data set [1], the IC50 at 48 h was greater than 50 µM.
On to `CCc1ccccc1-n1nc(-c2cn(Cc3ccccc3)c3ccccc23)cc1/N=C1/NC(=O)CS1`, for which the IC50 in the data set on B16-F10 is greater than 50 µM; with HCT-116, 35.8 µM; with SK-MEL-28, 33.8 µM; with A549 it was 36.5 µM. Besides, the IC50 at 48 h in data set [1] worked out at 27.4 µM.
For `COc1ccc2c(c1)c(-c1cc(/N=C3/NC(=O)CS3)n(-c3ccc(Cl)cc3)n1)cn2Cc1ccccc1`, the IC50 in the data set on B16-F10, in the data set with HCT-116, in the data set with SK-MEL-28 and in the data set on A549 was greater than 50 µM each time.
As for `O=C1CS/C(=N\c2cc(-c3c[nH]c4ccccc34)nn2-c2ccccc2)N1`, the half-inhibitory concentration (IC50) with B16-F10 is greater than 50 µM; in the data set on HCT-116, greater than 50 µM; in the data set on SK-MEL-28, 34 µM; with A549, 22.5 µM. Besides, the IC50 at 48 h in data set [1] is greater than 50 µM.
In the case of `COc1ccc2c(c1)c(-c1cc(/N=C3/NC(=O)CS3)n(-c3cccc(Cl)c3)n1)cn2C`, the IC50 was 23.4 µM with B16-F10, 22.2 µM in the data set with HCT-116, greater than 50 µM in the data set with SK-MEL-28 and greater than 50 µM in the data set on A549.
In the case of `Cn1cc(-c2cc(/N=C3/NC(=O)CS3)n(-c3ccc(C#N)cc3)n2)c2cc(Br)ccc21`, the IC50 in the data set on B16-F10 is 10.6 µM; with HCT-116, 37.3 µM; with SK-MEL-28, greater than 50 µM; in the data set on A549, greater than 50 µM.
With `CCn1cc(-c2cc(/N=C3/NC(=O)CS3)n(-c3ccc(Cl)cc3)n2)c2cc(OC)ccc21`, the IC50 with B16-F10 is 14.2 µM; in the data set on HCT-116 it was greater than 50 µM; in the data set with SK-MEL-28, greater than 50 µM; with A549, 48.1 µM. Also, in data set [1], the IC50 at 48 h is greater than 50 µM.
For `CCc1ccccc1-n1nc(-c2cn(CC)c3ccc(Br)cc23)cc1/N=C1/NC(=O)CS1`, the IC50 with B16-F10 was greater than 50 µM; with HCT-116 it was greater than 50 µM; with SK-MEL-28 it was 34.3 µM; in the data set on A549, 33.9 µM.
`CCn1cc(-c2cc(/N=C3/NC(=O)CS3)n(-c3cccc(Cl)c3)n2)c2ccccc21`: the half-maximal inhibitory concentration (IC50) with B16-F10 was 21.2 µM; with HCT-116, greater than 50 µM; in the data set on SK-MEL-28, 26 µM; in the data set on A549, 26 µM.
As for `COc1ccc2[nH]cc(-c3cc(/N=C4/NC(=O)CS4)n(-c4ccc(Cl)cc4)n3)c2c1`, the IC50 with B16-F10 amounted to 39.4 µM; in the data set on HCT-116, 11.2 µM; in the data set with SK-MEL-28, 11.3 µM; in the data set on A549 it was 20.9 µM.
The matching figures for `N#Cc1ccc(-n2nc(-c3cn(Cc4ccccc4)c4ccccc34)cc2/N=C2/NC(=O)CS2)cc1`: greater than 50 µM, 33.1 µM, greater than 50 µM and 22.3 µM.
On to `Cn1cc(-c2cc(/N=C3/NC(=O)CS3)n(-c3cccc(Cl)c3)n2)c2cc(Br)ccc21`, for which the IC50 came to 26 µM in the data set on B16-F10, 20.7 µM in the data set on HCT-116, 17 µM with SK-MEL-28 and 32.8 µM with A549.
With `CCn1cc(-c2cc(/N=C3/NC(=O)CS3)n(-c3ccc(C#N)cc3)n2)c2cc(Br)ccc21`, the half-maximal inhibitory concentration (IC50) in the data set on B16-F10 is 11 µM; with HCT-116, greater than 50 µM; with SK-MEL-28, 32.1 µM; in the data set with A549, 36.6 µM.
For `CCc1ccccc1-n1nc(-c2cn(CC)c3ccc(OC)cc23)cc1/N=C1/NC(=O)CS1`, the IC50 with B16-F10 is greater than 50 µM; in the data set on HCT-116, 45.8 µM; with SK-MEL-28, 26.8 µM; in the data set on A549 it was 24.2 µM.
The matching figures for `O=C1CS/C(=N\c2cc(-c3c[nH]c4ccccc34)nn2-c2ccc(Cl)cc2)N1`: greater than 50 µM, 13.8 µM, 12.8 µM and 16.4 µM.
Consider `O=C1CS/C(=N\c2cc(-c3cn(Cc4ccccc4)c4ccccc34)nn2-c2ccc(Cl)cc2)N1`, for which the IC50 was greater than 50 µM in the data set with B16-F10, greater than 50 µM in the data set with HCT-116, greater than 50 µM with SK-MEL-28 and 46.4 µM in the data set with A549.
Turning to `N#Cc1ccc(-n2nc(-c3c[nH]c4ccccc34)cc2/N=C2/NC(=O)CS2)cc1`, the IC50 in the data set with B16-F10 was greater than 50 µM; in the data set with HCT-116, greater than 50 µM; in the data set with SK-MEL-28, 25.4 µM; in the data set with A549, 34 µM.
